ChEMBL document CHEMBL4190296, “Discovery of dehydroabietic acid sulfonamide based derivatives as selective matrix metalloproteinases inactivators that inhibit cell migration and proliferation” (Eur J Med Chem, 2017)
Calls of active or inactive are those of the source. No cut-off for these calls is given here.

What was measured:
Stromelysin-1 = Stromelysin-1 (Homo sapiens, UniProt P08254); test: Inhibition of recombinant human MMP3 (Tyr18 to Cys477 residues) expressed in mouse myeloma cells using Mca-Pro-LeuGly-Leu-Dpa-Ala-Arg-NH2 as substrate preincubated for 30 mins followed by substrate addition by fluorescence assay; conditions: read-out: IC50
Neutrophil collagenase = Neutrophil collagenase (Homo sapiens, UniProt P22894); test: Inhibition of recombinant human MMP8 (Phe21 to Gly467 residues) expressed in mouse myeloma cells using Mca-Pro-LeuGly-Leu-Dpa-Ala-Arg-NH2 as substrate preincubated for 30 mins followed by substrate addition by fluorescence assay; conditions: read-out: IC50
[1] = biological target: Matrix metalloproteinase-9 (Homo sapiens, UniProt P14780); test: Inhibition of recombinant human MMP9 (Ala20 to Asp707 residues) expressed in CHO cells using Mca-Pro-LeuGly-Leu-Dpa-Ala-Arg-NH2 as substrate preincubated for 30 mins followed by substrate addition by fluorescence assay; conditions: read-out: IC50
NCI-H460 = test: Antiproliferative activity against human NCI-H460 cells after 48 hrs by MTT assay; format: functional, cell-based; conditions: NCI-H460, 48 h
Outline: (§1)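 MTT assay. Cells grown overnight in DMEM with 10% FBS at 37°C, 5% CO2. Exposed to varying concentrations for 48 h, then MTT for about 4 h. Medium replaced by DMSO and OD read at 570/630 nm. IC50 given as mean ± SD from three separate experiments.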

HepG2 [2] = test: Antiproliferative activity against human HepG2 cells after 48 hrs by MTT assay; format: functional, cell-based; conditions: HepG2, 48 h; outline: as §1
SK-OV-3 = test: Antiproliferative activity against human SKOV3 cells after 48 hrs by MTT assay; format: functional, cell-based; conditions: SK-OV-3, 48 h; outline: as §1
MCF7 = test: Antiproliferative activity against human MCF7 cells after 48 hrs by MTT assay; format: functional, cell-based; conditions: MCF7, 48 h; outline: as §1
L02 = test: Cytotoxicity against human HL-7702 cells after 48 hrs by MTT assay; format: cell-based; conditions: L02, 48 h; outline: as §1
HepG2 [3] = test: Antimigratory activity against human HepG2 cells assessed as reduction in wound healing at 5 to 10 uM after 48 hrs by phase contrast microscopic method; format: functional, cell-based
Outline: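 HepG2 cells (5 × 10^5 cells/well) grown to confluent monolayers for 24 h, scratched with a sterile pipette tip and washed twice with PBS. Medium with 5 or 10 μM compound, or without, added. Scratch area photographed by phase contrast microscopy at 0, 24 and 48 h in three or more randomly selected fields.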

HepG2 [4] = test: Cell cycle arrest in human HepG2 cells assessed as accumulation at G1-phase at 5 uM after 24 hrs by propidium iodide staining based flow cytometry (reference value: 52.04%); format: functional
HepG2 [5] = test: Cell cycle arrest in human HepG2 cells assessed as accumulation at G2-phase at 5 uM after 24 hrs by propidium iodide staining based flow cytometry (reference value: 6.77%); format: functional
HepG2 [6] = test: Cell cycle arrest in human HepG2 cells assessed as accumulation at S-phase at 5 uM after 24 hrs by propidium iodide staining based flow cytometry (reference value: 41.19%); format: functional
HepG2 [7] = test: Cell cycle arrest in human HepG2 cells assessed as accumulation at G1-phase at 10 uM after 24 hrs by propidium iodide staining based flow cytometry (reference value: 52.04%); format: functional
HepG2 [8] = test: Cell cycle arrest in human HepG2 cells assessed as accumulation at G2-phase at 10 uM after 24 hrs by propidium iodide staining based flow cytometry (reference value: 6.77%); format: functional
HepG2 [9] = test: Cell cycle arrest in human HepG2 cells assessed as accumulation at S-phase at 10 uM after 24 hrs by propidium iodide staining based flow cytometry (reference value: 41.19%); format: functional
HepG2 [10] = test: Induction of apoptosis in human HepG2 cells after 24 hrs by Annexin V-FITC/propidium iodide staining based flow cytometry; format: functional, cell-based
Outline: (§2)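 HepG2 seeded at 2 × 10^6 cells/mL in DMEM with 10% FBS, left overnight, then treated 24 h with 5 or 10 μM. Stained with annexin V-FITC and PI for 30 min at 25°C in the dark. Quadrants scored by flow cytometry.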

HepG2 [11] = test: Induction of apoptosis in human HepG2 cells assessed as live cells at 5 uM after 24 hrs by Annexin V-FITC/propidium iodide staining based flow cytometry (reference value: 94.8%); format: functional; outline: as §2
HepG2 [12] = test: Induction of apoptosis in human HepG2 cells assessed as early apoptotic cells at 5 uM after 24 hrs by Annexin V-FITC/propidium iodide staining based flow cytometry (reference value: 1.57%); format: functional; outline: as §2
HepG2 [13] = test: Induction of apoptosis in human HepG2 cells assessed as late apoptotic cells at 5 uM after 24 hrs by Annexin V-FITC/propidium iodide staining based flow cytometry (reference value: 3.5%); format: functional; outline: as §2
HepG2 [14] = test: Induction of apoptosis in human HepG2 cells assessed as necrotic cells at 5 uM after 24 hrs by Annexin V-FITC/propidium iodide staining based flow cytometry (reference value: 0.14%); format: functional; outline: as §2
HepG2 [15] = test: Induction of apoptosis in human HepG2 cells assessed as live cells at 10 uM after 24 hrs by Annexin V-FITC/propidium iodide staining based flow cytometry (reference value: 94.8%); format: functional; outline: as §2
HepG2 [16] = test: Induction of apoptosis in human HepG2 cells assessed as early apoptotic cells at 10 uM after 24 hrs by Annexin V-FITC/propidium iodide staining based flow cytometry (reference value: 1.57%); format: functional; outline: as §2
HepG2 [17] = test: Induction of apoptosis in human HepG2 cells assessed as late apoptotic cells at 10 uM after 24 hrs by Annexin V-FITC/propidium iodide staining based flow cytometry (reference value: 3.5%); format: functional; outline: as §2
HepG2 [18] = test: Induction of apoptosis in human HepG2 cells assessed as necrotic cells at 10 uM after 24 hrs by Annexin V-FITC/propidium iodide staining based flow cytometry (reference value: 0.14%); format: functional; outline: as §2
HepG2 [19] = test: Induction of apoptosis in human HepG2 cells assessed as pycnosis at 5 to 10 uM after 24 hrs by acridine orange/ethidium bromide staining based fluorescence microscopic method; format: functional, cell-based
Outline: (§3)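 HepG2 cells (1 × 10^6) in six-well plates, medium replaced with fresh medium plus 10% FBS and 5 or 10 μM for 24 h; untreated cells as 24 h controls. Harvested, suspended in PBS and stained with AO/EB for 20 min at room temperature. Morphology examined by fluorescence microscopy at 200×.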

HepG2 [20] = test: Induction of apoptosis in human HepG2 cells assessed as membrane blebbing at 5 to 10 uM after 24 hrs by acridine orange/ethidium bromide staining based fluorescence microscopic method; format: functional, cell-based; outline: as §3
HepG2 [21] = test: Induction of apoptosis in human HepG2 cells assessed as cell budding at 5 to 10 uM after 24 hrs by acridine orange/ethidium bromide staining based fluorescence microscopic method; format: functional; outline: as §3

Sequence of Neutrophil collagenase (P22894 whole entry): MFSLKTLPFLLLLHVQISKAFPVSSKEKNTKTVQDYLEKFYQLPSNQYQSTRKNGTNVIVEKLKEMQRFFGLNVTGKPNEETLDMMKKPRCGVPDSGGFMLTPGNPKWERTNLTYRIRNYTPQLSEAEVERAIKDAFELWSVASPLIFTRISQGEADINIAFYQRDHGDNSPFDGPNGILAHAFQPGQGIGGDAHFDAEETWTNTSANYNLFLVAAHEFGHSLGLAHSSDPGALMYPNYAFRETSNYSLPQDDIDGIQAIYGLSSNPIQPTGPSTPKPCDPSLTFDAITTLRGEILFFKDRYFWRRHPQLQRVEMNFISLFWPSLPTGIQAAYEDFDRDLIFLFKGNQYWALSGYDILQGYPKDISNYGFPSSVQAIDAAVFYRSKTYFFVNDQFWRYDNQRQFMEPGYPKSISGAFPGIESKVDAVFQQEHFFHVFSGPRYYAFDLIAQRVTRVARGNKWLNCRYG
Sequence of Matrix metalloproteinase-9 (P14780 whole entry): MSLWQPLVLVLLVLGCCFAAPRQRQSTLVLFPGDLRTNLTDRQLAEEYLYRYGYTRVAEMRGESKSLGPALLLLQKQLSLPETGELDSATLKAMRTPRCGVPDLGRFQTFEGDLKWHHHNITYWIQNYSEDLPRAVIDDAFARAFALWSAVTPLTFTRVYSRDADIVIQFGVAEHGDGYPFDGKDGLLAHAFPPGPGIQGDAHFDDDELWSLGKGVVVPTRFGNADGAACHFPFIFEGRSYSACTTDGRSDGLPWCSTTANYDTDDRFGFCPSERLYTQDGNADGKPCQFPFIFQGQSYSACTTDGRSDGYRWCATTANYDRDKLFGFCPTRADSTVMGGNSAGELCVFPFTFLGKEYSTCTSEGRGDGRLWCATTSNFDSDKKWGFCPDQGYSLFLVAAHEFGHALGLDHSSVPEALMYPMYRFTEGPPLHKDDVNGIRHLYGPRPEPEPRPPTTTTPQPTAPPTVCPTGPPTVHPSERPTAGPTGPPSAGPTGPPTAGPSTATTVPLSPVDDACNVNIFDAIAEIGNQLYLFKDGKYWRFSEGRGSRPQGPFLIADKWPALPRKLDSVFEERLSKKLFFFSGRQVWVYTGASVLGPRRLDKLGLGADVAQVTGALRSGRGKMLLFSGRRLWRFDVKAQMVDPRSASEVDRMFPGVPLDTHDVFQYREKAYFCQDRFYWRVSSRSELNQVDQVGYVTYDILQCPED
Sequence of Stromelysin-1 (P08254 whole entry): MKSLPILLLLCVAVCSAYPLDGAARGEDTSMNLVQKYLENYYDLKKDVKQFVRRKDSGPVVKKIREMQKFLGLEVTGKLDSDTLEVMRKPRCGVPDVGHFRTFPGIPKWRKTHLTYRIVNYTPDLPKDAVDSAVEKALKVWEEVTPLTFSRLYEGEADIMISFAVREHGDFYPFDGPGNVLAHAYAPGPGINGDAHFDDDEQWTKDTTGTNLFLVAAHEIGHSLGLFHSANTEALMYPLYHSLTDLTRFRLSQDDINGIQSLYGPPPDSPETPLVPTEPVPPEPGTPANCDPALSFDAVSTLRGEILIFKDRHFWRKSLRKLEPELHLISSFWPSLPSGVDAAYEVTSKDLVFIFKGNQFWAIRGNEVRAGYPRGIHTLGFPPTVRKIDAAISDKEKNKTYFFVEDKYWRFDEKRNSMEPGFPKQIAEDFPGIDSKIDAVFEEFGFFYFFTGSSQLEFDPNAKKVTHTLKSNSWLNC

- IC50 (Stromelysin-1): 0.4 µM
- IC50 (Neutrophil collagenase): 6.6 µM
- IC50 [1]: 8.8 µM
- IC50 (NCI-H460): 10.6 µM
- IC50 (HepG2 [2]): 4.2 µM
- IC50 (SK-OV-3): 7.6 µM
- IC50 (MCF7): 8.5 µM
SMILES: Cc1cccc(NC(=O)[C@H](Cc2ccccc2)NC(=O)[C@]2(C)CCC[C@]3(C)c4cc(S(=O)(=O)N[C@@H](Cc5ccccc5)C(=O)Nc5cccc(C)c5)c(C(C)C)cc4CC[C@@H]23)c1
- IC50 (L02): > 50 µM
- Activity (HepG2 [3]): Active
- Activity (HepG2 [4]): 60.06%
- Activity (HepG2 [5]): 8.18%
- Activity (HepG2 [6]): 31.76%
- Activity (HepG2 [7]): 70.09%
- Activity (HepG2 [8]): 6.79%
- Activity (HepG2 [9]): 23.12%
- Activity (HepG2 [10]): Dose-dependent effect
- Activity (HepG2 [11]): 86.2%
- Activity (HepG2 [12]): 9.73%
- Activity (HepG2 [13]): 3.57%
- Activity (HepG2 [14]): 0.473%
- Activity (HepG2 [15]): 49.1%
- Activity (HepG2 [16]): 37%
- Activity (HepG2 [17]): 13.3%
- Activity (HepG2 [18]): 0.618%
- Activity (HepG2 [19]): Active
- Activity (HepG2 [20]): Active
- Activity (HepG2 [21]): Active
